From ChEMBL document CHEMBL5370602, “Structure-Based Design of a Lead Compound Derived from Natural Schweinfurthins with Antitumor Properties That Target Oxysterol-Binding Protein” (J Med Chem, 2023)

What was measured:
[1] = Antitumor activity in high alert medicated patient derived human GBM1 cells xenografted in immunodeficient nude mouse model assessed as change in tumor volume at 20 mg/kg,ip QD cotreatment with Temozolomide at 42 mg/kg,po QD and measured after 11 days relative to control; assay type: functional; conditions: time 11 day
Outline: (§1)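 Female athymic nude mice bearing subcutaneous GBM1-HAM PDX fragments (20 mm³); treatment began day 11 post-implant at tumour volumes 75-196 mm³, 10 per group. Compound i.p. daily in cyclodextrin vehicle (17 days alone, 27 days in combination); temozolomide 42 mg/kg p.o. daily for 5 days in PBS/glucose/Tween 80. Calliper volumes three times weekly; body weight and clinical signs monitored.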

[2] = biological target: T1, Oxysterol-binding protein 1 (Homo sapiens, UniProt P22059); test: Inhibition of human C-terminal 6-His tagged OSBP ORD domain (401 to 807 residues) expressed in baculovirus-infected Sf9 cells assessed as reduction in DHE transfer from liposome (Le mimicking ER) to liposome (Lg mimicking golgi) with compound by FRET assay
T1 sequence (P22059 whole entry): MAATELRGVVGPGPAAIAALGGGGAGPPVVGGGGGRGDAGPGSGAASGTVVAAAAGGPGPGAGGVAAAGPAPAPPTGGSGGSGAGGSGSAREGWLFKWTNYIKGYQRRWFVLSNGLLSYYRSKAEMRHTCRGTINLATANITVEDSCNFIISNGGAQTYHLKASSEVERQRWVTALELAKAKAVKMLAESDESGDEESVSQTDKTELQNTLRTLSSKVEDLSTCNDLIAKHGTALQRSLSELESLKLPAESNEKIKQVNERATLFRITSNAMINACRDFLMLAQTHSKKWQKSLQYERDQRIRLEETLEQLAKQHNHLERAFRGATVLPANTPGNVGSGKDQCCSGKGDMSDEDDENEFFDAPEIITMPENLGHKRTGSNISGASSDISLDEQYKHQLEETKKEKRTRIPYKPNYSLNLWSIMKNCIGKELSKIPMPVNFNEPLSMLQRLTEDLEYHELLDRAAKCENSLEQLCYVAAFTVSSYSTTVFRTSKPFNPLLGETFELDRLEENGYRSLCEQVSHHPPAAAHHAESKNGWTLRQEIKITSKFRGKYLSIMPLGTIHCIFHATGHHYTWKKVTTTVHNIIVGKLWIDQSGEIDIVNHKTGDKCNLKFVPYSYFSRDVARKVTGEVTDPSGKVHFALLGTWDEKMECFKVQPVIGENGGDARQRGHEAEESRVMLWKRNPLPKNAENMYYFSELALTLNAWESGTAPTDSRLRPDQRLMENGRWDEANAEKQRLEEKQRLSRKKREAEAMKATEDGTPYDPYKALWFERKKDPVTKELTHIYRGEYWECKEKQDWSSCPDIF
Outline: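 Purified human OSBP ORD (401-807, C-terminal 6×His) from baculovirus-infected Sf9 cells, used in a DHE sterol transfer fluorescence assay. Signal corrected for compound fluorescence. Kinetics fitted linearly or by ΔF = ΔFmax(1 − e^−kt) to give apparent k, which was plotted against compound concentration. Ki from a quadratic (tight binders) or hyperbolic equation, three independent experiments.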

[3] = Metabolic stability in mouse liver microsomes assessed as intrinsic clearance at 2.5 uM and measured upto 45 mins in presence of NADPH by LC-MS/MS analysis; assay type: ADME, Microsome; conditions: read-out: CLH
[4] = Metabolic stability in mouse liver microsomes assessed as compound remaining at 2.5 uM and measured after 45 mins in absence of NADPH by LC-MS/MS analysis; assay type: ADME, Microsome; conditions: read-out: Stability
[5] = Antitumor activity in high alert medicated patient derived human GBM1 cells xenografted in immunodeficient nude mouse model assessed as tumor growth inhibition at 50 mg/kg,ip QD and measured after 9 to 11 days; assay type: functional; outline: as §1
[6] = Drug uptake in human hTERT-RPE1 cells assessed as drug co-localization with OSBP perinuclear region of cell incubated for 30 mins by immunofluorescence analysis; assay type: ADME, cell-based; conditions: tert-rpe1, 0.5 h
Outline: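 hTERT-RPE-1 cells incubated 30 min with compound, then fixed (4% paraformaldehyde, 0.1% glutaraldehyde, 10 min), quenched with 50 mM NH₄Cl and permeabilized in saponin 0.05%/BSA 0.2%. Immunolabeled for OSBP and TGN-46. Compound imaged directly by UV-adapted widefield fluorescence (excitation 330, emission 410 nm).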

[7] = biological target: T2, Oxysterol-binding protein 1 (Homo sapiens) (UniProt P22059); test: Inhibition of human OSBP in human hTERT-RPE1 cells co-transfected with GFP-P4MSidM and TagBFP-betaGalT1 assessed as half life for inhibition of PI4P transfer by OBSP by immunofluorescence analysis; assay type: cell-based
T2 sequence (whole entry): T1 sequence (P22059 whole entry)
Outline: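 hTERT-RPE-1 cells electroporated with GFP-P4M^SidM (PI4P probe) and TagBFP-βGalT1, plated 18-24 h. Timelapse confocal imaging at 37 °C after compound addition, with P4M-GFP intensity at the TGN tracked over time and compared before and 50 min after addition. Mean of 4 to 6 independent experiments ± SEM.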

[8] = Toxicity in immunodeficient mouse assessed as body weight change at 100 mg/kg,ip QD for 5 days; assay type: organism-based; conditions: in vivo, 120 h, time 5 day
[9] = Metabolic stability in mouse plasma assessed as half life at 5 uM and measured upto 120 mins by UPLC-MS/MS analysis; assay type: ADME, cell-free
Outline: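 Male mouse plasma at 37 °C with compound added from a 5 µM solution […]. Sampled at 0, 15, 30, 45, 60 and 120 min, quenched with acetonitrile and read by LC-MS/MS (MRM) in duplicate. Procaine positive control. Remaining % and t1/2 derived from MRM area relative to t = 0.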

Ki [2]: 1.07 µM
microsomal CLint at 2.5 µM [3]: 120 µL/min/mg
remaining at 0.75 h, 2.5 µM [4]: 16%
Drug uptake [6]: Active
T1/2 [7]: 25 min
half-life at 5 µM [9]: 51 min
SMILES: CC1(C)CCc2c(O)cc(/C=C/c3cc(O)c4c(c3)C[C@@H]3C(C)(C)[C@H](OC=O)CC[C@@]3(C)O4)cc2O1
Activity [1]: 396.24%
TGDI at 50 mg/kg [5]: 1.37%
Activity [8]: Non-Toxic
